Measurements from ChEMBL document CHEMBL1141482, “Selective, high affinity A(2B) adenosine receptor antagonists: N-1 monosubstituted 8-(pyrazol-4-yl)xanthines” (Bioorg Med Chem Lett, 2008).

Tests used:
[1] = target: T1, Adenosine receptor A2b (Homo sapiens, UniProt P29275); experiment: Displacement of [3H]-ZM241385 from human A2B receptor expressed in HEK293 cell membranes
T1 sequence (P29275 whole entry): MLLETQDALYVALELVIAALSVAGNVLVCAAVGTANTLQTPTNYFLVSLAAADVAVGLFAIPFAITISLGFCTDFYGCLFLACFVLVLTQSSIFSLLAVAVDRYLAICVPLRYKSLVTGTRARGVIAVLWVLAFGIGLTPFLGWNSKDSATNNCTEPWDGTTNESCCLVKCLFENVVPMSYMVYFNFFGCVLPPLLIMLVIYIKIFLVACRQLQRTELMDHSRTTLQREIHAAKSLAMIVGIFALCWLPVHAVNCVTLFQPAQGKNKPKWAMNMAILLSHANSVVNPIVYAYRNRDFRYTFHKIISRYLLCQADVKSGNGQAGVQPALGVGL
Outline: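 Membranes from HEK cells expressing A2B; binding sites labeled with 3H-ZM241385 at 14 nM and displaced competitively.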

[2] = species: Homo sapiens; experiment: Selectivity for human A2B receptor over human A1 receptor
[3] = species: Homo sapiens; experiment: Selectivity for human A2B receptor over human A3 receptor
[4] = target: T2, Adenosine receptor A1 (Homo sapiens, UniProt P30542); experiment: Displacement of [3H]-CPX from human A1 receptor expressed in CHO cell membranes
T2 sequence (P30542 whole entry): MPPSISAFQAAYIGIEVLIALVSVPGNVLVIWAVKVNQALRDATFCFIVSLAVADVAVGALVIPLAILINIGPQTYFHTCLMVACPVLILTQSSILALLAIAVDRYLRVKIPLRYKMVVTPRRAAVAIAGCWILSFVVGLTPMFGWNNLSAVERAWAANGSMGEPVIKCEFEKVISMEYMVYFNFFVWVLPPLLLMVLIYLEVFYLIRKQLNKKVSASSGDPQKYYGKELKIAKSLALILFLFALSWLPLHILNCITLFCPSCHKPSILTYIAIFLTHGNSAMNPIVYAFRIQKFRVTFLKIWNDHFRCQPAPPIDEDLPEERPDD
Outline: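 Competitive binding on membranes prepared from A1-expressing CHO cells, radioligand 3H-CPX at 0.5 nM.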

[5] = target: T3, Adenosine receptor A3 (Homo sapiens, UniProt P0DMS8); experiment: Displacement of [125I]-AB-MECA from human A3 receptor expressed in CHO cells; type: cell-based
T3 sequence (P0DMS8 whole entry): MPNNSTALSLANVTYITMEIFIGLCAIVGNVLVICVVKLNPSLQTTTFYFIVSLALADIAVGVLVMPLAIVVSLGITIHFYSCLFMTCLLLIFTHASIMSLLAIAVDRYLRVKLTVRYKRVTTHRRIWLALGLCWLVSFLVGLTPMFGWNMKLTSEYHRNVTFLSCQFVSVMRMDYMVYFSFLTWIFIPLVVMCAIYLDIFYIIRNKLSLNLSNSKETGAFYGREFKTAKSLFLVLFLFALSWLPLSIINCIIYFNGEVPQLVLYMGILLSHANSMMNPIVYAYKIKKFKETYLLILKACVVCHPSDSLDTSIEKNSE
Outline: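 A3 binding: competition for sites labeled by 125I-AB-MECA using CHO cells expressing the A3 receptor.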

[6] = species: Homo sapiens; experiment: Selectivity for human A2B receptor over human A2A receptor
[7] = target: Adenosine receptor A2a (Homo sapiens, UniProt P29274); experiment: Displacement of [3H]ZM241385 from human A2A receptor expressed in HEK293 cell membranes
Chain of Adenosine receptor A2a (P29274 whole entry): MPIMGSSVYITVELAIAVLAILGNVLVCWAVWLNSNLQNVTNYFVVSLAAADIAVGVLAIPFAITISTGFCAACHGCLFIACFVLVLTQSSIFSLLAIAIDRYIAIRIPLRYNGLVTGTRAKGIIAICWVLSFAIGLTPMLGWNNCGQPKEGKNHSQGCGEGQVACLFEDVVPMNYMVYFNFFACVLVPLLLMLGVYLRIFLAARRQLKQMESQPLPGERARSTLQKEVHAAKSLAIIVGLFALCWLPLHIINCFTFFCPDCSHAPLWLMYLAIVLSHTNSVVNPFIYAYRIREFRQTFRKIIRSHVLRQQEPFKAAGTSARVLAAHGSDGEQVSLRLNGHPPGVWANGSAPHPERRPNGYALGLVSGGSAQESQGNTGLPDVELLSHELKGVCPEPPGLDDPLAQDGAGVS
Outline: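 A2A affinity by competition with 3H-ZM241385 (2 nM) for binding sites in membranes from HEK-A2A cells.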

Row | Ki [1] [µM] | Ratio Ki [2] | Ratio Ki [3] | Ki [4] [µM] | Ki [5] [µM] | Ratio Ki [6] | Ki [7] [µM] | Structure (SMILES)
1 | 0.018 | 230 | 15 | 4.2 | 0.27 | > 280 | > 5 | CCCCn1c(=O)[nH]c2nc(-c3cnn(Cc4cccc(F)c4)c3)[nH]c2c1=O
2 | 0.011 | 160 | 15 | 1.8 | 0.16 | 160 | 1.73 | CCCn1c(=O)[nH]c2nc(-c3cnn(Cc4cccc(F)c4)c3)[nH]c2c1=O
3 | 0.028 | > 210 | > 320 | > 6 | > 9 | > 180 | > 5 | CC(C)Cn1c(=O)[nH]c2nc(-c3cnn(Cc4cccc(C(F)(F)F)c4)c3)[nH]c2c1=O
4 | 0.006 | > 1000 | > 1500 | > 6 | > 9 | > 830 | > 5 | CCn1c(=O)[nH]c2nc(-c3cnn(Cc4cccc(C(F)(F)F)c4)c3)[nH]c2c1=O
5 | 0.013 | 120 | 10 | 1.6 | 0.12 | > 380 | > 5 | CCCn1c(=O)[nH]c2nc(-c3cnn(Cc4ccccc4)c3)[nH]c2c1=O
6 | 0.034 | 150 | 3 | 5.1 | 0.11 | 100 | 3.4 | CCCCn1c(=O)[nH]c2nc(-c3cnn(Cc4ccccc4)c3)[nH]c2c1=O
7 | 0.003 | > 2000 | 300 | > 6 | 1 | > 1600 | > 5 | O=c1[nH]c2nc(-c3cnn(Cc4cccc(C(F)(F)F)c4)c3)[nH]c2c(=O)n1CC1CC1
8 | 0.073 | > 80 | 30 | > 6 | 2.12 | > 70 | > 5 | CCn1c(=O)[nH]c2nc(-c3cnn(Cc4cccc(F)c4)c3)[nH]c2c1=O
9 | – | 12 | 10 | 0.16 | 0.14 | 27 | – | CCCn1c(=O)c2[nH]c(-c3cnn(Cc4cccc(C(F)(F)F)c4)c3)nc2n(CCC)c1=O
10 | 0.17 | > 30 | – | > 6 | – | > 30 | > 5 | CCCn1c(=O)[nH]c2nc(-c3cnn(Cc4cc(-c5ccc(Cl)cc5)on4)c3)[nH]c2c1=O
11 | 0.012 | > 500 | > 750 | > 6 | > 9 | > 410 | > 5 | CC(C)Cn1c(=O)[nH]c2nc(-c3cnn(Cc4cc(-c5ccccc5)on4)c3)[nH]c2c1=O
12 | – | 50 | 30 | – | – | 85 | – | CCCn1c(=O)c2[nH]c(-c3cnn(Cc4noc(-c5ccccc5)n4)c3)nc2n(CCC)c1=O
13 | 0.014 | > 400 | > 650 | > 6 | > 9 | > 350 | > 5 | CC(C)Cn1c(=O)[nH]c2nc(-c3cnn(Cc4noc(-c5ccc(C(F)(F)F)cc5)n4)c3)[nH]c2c1=O
14 | 0.015 | 200 | > 600 | 3.5 | > 9 | > 300 | > 5 | CCCn1c(=O)[nH]c2nc(-c3cnn(Cc4noc(-c5ccccc5)n4)c3)[nH]c2c1=O
15 | 0.015 | 90 | > 600 | 1.4 | > 9 | > 300 | > 5 | CCCn1c(=O)[nH]c2nc(-c3cnn(Cc4noc(-c5ccc(C(F)(F)F)cc5)n4)c3)[nH]c2c1=O
16 | 0.048 | > 120 | > 190 | > 6 | > 9 | > 100 | > 5 | O=c1[nH]c2nc(-c3cnn(Cc4noc(-c5ccc(Cl)cc5)n4)c3)[nH]c2c(=O)n1CC1CC1
17 | 0.023 | > 260 | > 400 | > 6 | > 9 | > 210 | > 5 | CCCCn1c(=O)[nH]c2nc(-c3cnn(Cc4noc(-c5ccc(Cl)cc5)n4)c3)[nH]c2c1=O
18 | 0.015 | > 400 | > 600 | > 6 | > 9 | > 300 | > 5 | O=c1[nH]c2nc(-c3cnn(Cc4cc(-c5ccc(C(F)(F)F)cc5)on4)c3)[nH]c2c(=O)n1CC1CC1
19 | 0.022 | > 270 | > 400 | > 6 | > 9 | > 230 | > 5 | CCCn1c(=O)[nH]c2nc(-c3cnn(Cc4cc(-c5ccccc5)on4)c3)[nH]c2c1=O
20 | 0.008 | > 750 | 80 | > 6 | 0.7 | > 620 | > 5 | CCCn1c(=O)[nH]c2nc(-c3cnn(Cc4cccc(C(F)(F)F)c4)c3)[nH]c2c1=O
21 | 0.03 | > 200 | > 300 | > 6 | > 9 | > 170 | > 5 | CCCCn1c(=O)[nH]c2nc(-c3cnn(Cc4cccc(C(F)(F)F)c4)c3)[nH]c2c1=O

The remaining lines, values behind:

Row | Structure (SMILES) | Ki [1] [µM] | Ratio Ki [2] | Ratio Ki [3] | Ki [4] [µM] | Ki [5] [µM] | Ratio Ki [6] | Ki [7] [µM]
22 | O=c1[nH]c2nc(-c3cnn(Cc4ccccc4)c3)[nH]c2c(=O)n1Cc1ccccc1 | > 6 | – | – | – | – | – | –
23 | CC(C)Cn1c(=O)[nH]c(=O)c2[nH]c(-c3cnn(Cc4ccccc4)c3)nc21 | > 6 | – | – | – | – | – | –
24 | CCCn1c(=O)[nH]c(=O)c2[nH]c(-c3cnn(Cc4ccccc4)c3)nc21 | > 6 | – | – | – | – | – | –
25 | O=c1[nH]c2nc(-c3cnn(Cc4ccccc4)c3)[nH]c2c(=O)n1CC1CC1 | 0.006 | 550 | 30 | 3.29 | 0.18 | 460 | 2.76
26 | CCCn1c(=O)c2[nH]c(-c3cnn(Cc4cccc(F)c4)c3)nc2n(CCC)c1=O | – | 13 | 4 | – | 0.058 | 18 | –
27 | CCCn1c(=O)c2[nH]c(-c3cnn(Cc4ccccc4)c3)nc2n(CCC)c1=O | – | 7 | 16 | – | – | 26 | –
28 | O=c1[nH]c2nc(-c3cnn(Cc4cccc(F)c4)c3)[nH]c2c(=O)n1CC1CC1 | 0.005 | 42 | – | 0.21 | – | 20 | 0.1
29 | CCCCn1c(=O)[nH]c(=O)c2[nH]c(-c3cnn(Cc4ccccc4)c3)nc21 | > 6 | – | – | – | – | – | –
30 | CCn1c(=O)[nH]c2nc(-c3cnn(Cc4ccccc4)c3)[nH]c2c1=O | 0.037 | 150 | 40 | 5.6 | 1.5 | 100 | 3.8
31 | CC(C)Cn1c(=O)[nH]c2nc(-c3cnn(Cc4cccc(F)c4)c3)[nH]c2c1=O | 0.024 | > 250 | 70 | > 6 | 1.6 | > 200 | > 5
32 | CC(C)Cn1c(=O)[nH]c2nc(-c3cnn(Cc4ccccc4)c3)[nH]c2c1=O | 0.013 | > 460 | 90 | > 6 | 1.1 | > 380 | > 5
33 | CCCn1c(=O)[nH]c2nc(-c3cnn(Cc4noc(-c5ccc(Cl)cc5)n4)c3)[nH]c2c1=O | 0.007 | > 850 | > 1280 | > 6 | > 9 | > 700 | > 5
34 | O=c1[nH]c(=O)n(Cc2ccccc2)c2nc(-c3cnn(Cc4ccccc4)c3)[nH]c12 | > 6 | – | – | – | – | – | –
35 | Cn1c(=O)[nH]c(=O)c2[nH]c(-c3cnn(Cc4ccccc4)c3)nc21 | > 6 | – | – | – | – | – | –
36 | CCn1c(=O)[nH]c(=O)c2[nH]c(-c3cnn(Cc4ccccc4)c3)nc21 | > 6 | – | – | – | – | – | –
37 | CCCn1c(=O)c2[nH]c(-c3cnn(Cc4cc(-c5ccccc5)on4)c3)nc2n(CCC)c1=O | – | 110 | 130 | – | – | 30 | –
